From ChEMBL document CHEMBL3739258, “Click-based synthesis of bromotyrosine alkaloid analogs as potential anti-biofilm leads for SAR studies” (Bioorg Med Chem Lett, 2015)

Tested on: not listed separately
Assay: Toxicity in Paracoccus sp. 4M6 assessed as growth inhibition at 100 uM after 15 hrs by Syto61 based-fluorescence analysis relative to control
Settings: not given

Compound | Activity
COc1ccc(Cn2cc(C(=O)NCCc3ccc(O)cc3)nn2)cc1Br | Non-toxic
COc1ccc(Cn2cc(C(=O)NCCc3cc(Br)c(O)c(Br)c3)nn2)cc1Br | Non-toxic
COc1ccc(CCn2cc(C(=O)NCCc3ccc(O)cc3)nn2)cc1Br | Non-toxic
O=C(NCCc1cc(Br)c(O)c(Br)c1)c1cn(CCc2cc(Br)c(O)c(Br)c2)nn1 | Non-toxic
O=C(NCCc1ccc(O)cc1)c1cn(CCc2ccc(O)cc2)nn1 | Non-toxic
O=C(NCCc1ccc(O)cc1)c1cn(CCc2ccc(O)c(Br)c2)nn1 | Non-toxic

Tested on: not listed separately
Assay: Toxicity in Pseudoalteromonas ulvae TC14 assessed as effect on viability at 100 uM after 6 hrs by resazurin-staining assay relative to control
Settings: not given
How it was run: (§1)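 Strains grown in VNSS at 20 °C. Bacterial suspension added to VNSS wells containing compound at 100 µM, triplicate, with solvent and untreated controls. OD600 followed hourly for 6 h. Resazurin was then added and fluorescence read after 2 h. Percent viability was calculated as in the Syto 61 adhesion assay.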

Compound | Activity
COc1ccc(Cn2cc(C(=O)NCCc3ccc(O)cc3)nn2)cc1Br | Non-toxic
COc1ccc(Cn2cc(C(=O)NCCc3cc(Br)c(O)c(Br)c3)nn2)cc1Br | Non-toxic
COc1ccc(CCn2cc(C(=O)NCCc3ccc(O)cc3)nn2)cc1Br | Non-toxic
O=C(NCCc1cc(Br)c(O)c(Br)c1)c1cn(CCc2cc(Br)c(O)c(Br)c2)nn1 | Non-toxic
O=C(NCCc1ccc(O)cc1)c1cn(CCc2ccc(O)cc2)nn1 | Non-toxic
O=C(NCCc1ccc(O)cc1)c1cn(CCc2ccc(O)c(Br)c2)nn1 | Non-toxic

Tested on: Pseudoalteromonas ulvae
Assay: Antibiofilm activity against Pseudoalteromonas ulvae TC14 assessed as reduction in adhesion after 15 hrs by Syto61 based-fluorescence analysis relative to control
Format: functional
Settings: TC14, 15 h
How it was run: (§2)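 Adhesion assay: cells from a 20 °C VNSS stationary-phase culture were resuspended in artificial seawater (OD600 0.2–0.4). They were exposed to a range of compound concentrations in triplicate for 15 h at 20 °C, then washed with 36 g/L NaCl and stained 10 min with 40 µmol/L Syto 61. Fluorescence was read at ex 615/em 670 nm relative to bacteria-only controls. EC50 came from dose-response curve fitting.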

EC50 | Compound
40 µM | COc1ccc(Cn2cc(C(=O)NCCc3ccc(O)cc3)nn2)cc1Br
40.2 µM | COc1ccc(Cn2cc(C(=O)NCCc3cc(Br)c(O)c(Br)c3)nn2)cc1Br
32.6 µM | COc1ccc(CCn2cc(C(=O)NCCc3ccc(O)cc3)nn2)cc1Br
26.6 µM | O=C(NCCc1cc(Br)c(O)c(Br)c1)c1cn(CCc2cc(Br)c(O)c(Br)c2)nn1
72.9 µM | O=C(NCCc1ccc(O)cc1)c1cn(CCc2ccc(O)cc2)nn1
69.3 µM | O=C(NCCc1ccc(O)cc1)c1cn(CCc2ccc(O)c(Br)c2)nn1

Tested on: Pseudoalteromonas ulvae
Assay: Antibiofilm activity against Pseudoalteromonas ulvae TC14 assessed as microbial adhesion at 200 uM after 15 hrs by Syto61 based-fluorescence analysis relative to control
Format: functional
Settings: not given
How it was run: (§3)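 Cells grown in VNSS at 20 °C to stationary phase, centrifuged, and resuspended in sterile artificial seawater to OD600 0.2–0.4. Suspension incubated with compound at 200 µM in triplicate for 15 h at 20 °C. Loose cells removed with three washes in 36 g/L NaCl. Attached cells stained 10 min at room temperature with 40 µmol/L Syto 61, then washed and the stain solubilised. Fluorescence read at ex 615/em 670 nm against untreated adhesion-control wells.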

Compound | Activity
COc1ccc(Cn2cc(C(=O)NCCc3ccc(O)cc3)nn2)cc1Br | 20.7%
COc1ccc(Cn2cc(C(=O)NCCc3cc(Br)c(O)c(Br)c3)nn2)cc1Br | 23.3%
COc1ccc(CCn2cc(C(=O)NCCc3ccc(O)cc3)nn2)cc1Br | 18.7%
O=C(NCCc1cc(Br)c(O)c(Br)c1)c1cn(CCc2cc(Br)c(O)c(Br)c2)nn1 | 29.3%
O=C(NCCc1ccc(O)cc1)c1cn(CCc2ccc(O)cc2)nn1 | 16%
O=C(NCCc1ccc(O)cc1)c1cn(CCc2ccc(O)c(Br)c2)nn1 | 31.4%

Tested on: Paracoccus sp.
Assay: Antibiofilm activity against Paracoccus sp. 4M6 assessed as microbial adhesion at 200 uM after 15 hrs by Syto61 based-fluorescence analysis relative to control
Format: functional
Settings: not given
How it was run: as §3

Compound | Activity
COc1ccc(Cn2cc(C(=O)NCCc3ccc(O)cc3)nn2)cc1Br | 31.2%
COc1ccc(Cn2cc(C(=O)NCCc3cc(Br)c(O)c(Br)c3)nn2)cc1Br | 37.9%
COc1ccc(CCn2cc(C(=O)NCCc3ccc(O)cc3)nn2)cc1Br | 28.2%
O=C(NCCc1cc(Br)c(O)c(Br)c1)c1cn(CCc2cc(Br)c(O)c(Br)c2)nn1 | 38.7%
O=C(NCCc1ccc(O)cc1)c1cn(CCc2ccc(O)cc2)nn1 | 44.5%
O=C(NCCc1ccc(O)cc1)c1cn(CCc2ccc(O)c(Br)c2)nn1 | 43.4%

Tested on: Pseudoalteromonas lipolytica
Assay: Antibiofilm activity against Pseudoalteromonas lipolytica TC8 assessed as microbial adhesion at 200 uM after 15 hrs by Syto61 based-fluorescence analysis relative to control
Format: functional
Settings: not given
How it was run: as §3

Compound | Activity
COc1ccc(Cn2cc(C(=O)NCCc3ccc(O)cc3)nn2)cc1Br | 38.3%
COc1ccc(Cn2cc(C(=O)NCCc3cc(Br)c(O)c(Br)c3)nn2)cc1Br | 40%
COc1ccc(CCn2cc(C(=O)NCCc3ccc(O)cc3)nn2)cc1Br | 35%
O=C(NCCc1cc(Br)c(O)c(Br)c1)c1cn(CCc2cc(Br)c(O)c(Br)c2)nn1 | 40.32%
O=C(NCCc1ccc(O)cc1)c1cn(CCc2ccc(O)cc2)nn1 | 43%
O=C(NCCc1ccc(O)cc1)c1cn(CCc2ccc(O)c(Br)c2)nn1 | 35%

Tested on: not listed separately
Assay: Toxicity in Paracoccus sp. 4M6 assessed as effect on viability at 100 uM after 6 hrs by resazurin-staining assay relative to control
Settings: not given
How it was run: as §1

Compound | Activity
COc1ccc(Cn2cc(C(=O)NCCc3ccc(O)cc3)nn2)cc1Br | Non-toxic
COc1ccc(Cn2cc(C(=O)NCCc3cc(Br)c(O)c(Br)c3)nn2)cc1Br | Non-toxic
COc1ccc(CCn2cc(C(=O)NCCc3ccc(O)cc3)nn2)cc1Br | Non-toxic
O=C(NCCc1cc(Br)c(O)c(Br)c1)c1cn(CCc2cc(Br)c(O)c(Br)c2)nn1 | Non-toxic
O=C(NCCc1ccc(O)cc1)c1cn(CCc2ccc(O)cc2)nn1 | Non-toxic
O=C(NCCc1ccc(O)cc1)c1cn(CCc2ccc(O)c(Br)c2)nn1 | Non-toxic

Tested on: Pseudoalteromonas lipolytica
Assay: Antibiofilm activity against Pseudoalteromonas lipolytica TC8 assessed as reduction in adhesion after 15 hrs by Syto61 based-fluorescence analysis relative to control
Format: functional
Settings: TC8, 15 h
How it was run: as §2

EC50 | Compound
134 µM | COc1ccc(Cn2cc(C(=O)NCCc3ccc(O)cc3)nn2)cc1Br
124 µM | COc1ccc(Cn2cc(C(=O)NCCc3cc(Br)c(O)c(Br)c3)nn2)cc1Br
104 µM | COc1ccc(CCn2cc(C(=O)NCCc3ccc(O)cc3)nn2)cc1Br
96 µM | O=C(NCCc1cc(Br)c(O)c(Br)c1)c1cn(CCc2cc(Br)c(O)c(Br)c2)nn1
170 µM | O=C(NCCc1ccc(O)cc1)c1cn(CCc2ccc(O)cc2)nn1
113 µM | O=C(NCCc1ccc(O)cc1)c1cn(CCc2ccc(O)c(Br)c2)nn1

Tested on: not listed separately
Assay: Toxicity in Pseudoalteromonas lipolytica TC8 assessed as effect on viability at 100 uM after 6 hrs by resazurin-staining assay relative to control
Settings: not given
How it was run: as §1

Compound | Activity
COc1ccc(Cn2cc(C(=O)NCCc3ccc(O)cc3)nn2)cc1Br | Non-toxic
COc1ccc(Cn2cc(C(=O)NCCc3cc(Br)c(O)c(Br)c3)nn2)cc1Br | Non-toxic
COc1ccc(CCn2cc(C(=O)NCCc3ccc(O)cc3)nn2)cc1Br | Non-toxic
O=C(NCCc1cc(Br)c(O)c(Br)c1)c1cn(CCc2cc(Br)c(O)c(Br)c2)nn1 | Non-toxic
O=C(NCCc1ccc(O)cc1)c1cn(CCc2ccc(O)cc2)nn1 | Non-toxic
O=C(NCCc1ccc(O)cc1)c1cn(CCc2ccc(O)c(Br)c2)nn1 | Non-toxic

Tested on: not listed separately
Assay: Toxicity in Pseudoalteromonas lipolytica TC8 assessed as growth inhibition at 100 uM after 15 hrs by Syto61 based-fluorescence analysis relative to control
Settings: not given

Compound | Activity
COc1ccc(Cn2cc(C(=O)NCCc3ccc(O)cc3)nn2)cc1Br | Non-toxic
COc1ccc(Cn2cc(C(=O)NCCc3cc(Br)c(O)c(Br)c3)nn2)cc1Br | Non-toxic
COc1ccc(CCn2cc(C(=O)NCCc3ccc(O)cc3)nn2)cc1Br | Non-toxic
O=C(NCCc1cc(Br)c(O)c(Br)c1)c1cn(CCc2cc(Br)c(O)c(Br)c2)nn1 | Non-toxic
O=C(NCCc1ccc(O)cc1)c1cn(CCc2ccc(O)cc2)nn1 | Non-toxic
O=C(NCCc1ccc(O)cc1)c1cn(CCc2ccc(O)c(Br)c2)nn1 | Non-toxic

Tested on: Paracoccus sp.
Assay: Antibiofilm activity against Paracoccus sp. 4M6 assessed as reduction in adhesion after 15 hrs by Syto61 based-fluorescence analysis relative to control
Format: functional
Settings: Paracoccus sp. (in: a-proteobacteria), 4M6, 15 h
How it was run: as §2

EC50 | Compound
97.3 µM | COc1ccc(Cn2cc(C(=O)NCCc3ccc(O)cc3)nn2)cc1Br
84 µM | COc1ccc(Cn2cc(C(=O)NCCc3cc(Br)c(O)c(Br)c3)nn2)cc1Br
72.9 µM | COc1ccc(CCn2cc(C(=O)NCCc3ccc(O)cc3)nn2)cc1Br
83.2 µM | O=C(NCCc1cc(Br)c(O)c(Br)c1)c1cn(CCc2cc(Br)c(O)c(Br)c2)nn1
196 µM | O=C(NCCc1ccc(O)cc1)c1cn(CCc2ccc(O)cc2)nn1
156 µM | O=C(NCCc1ccc(O)cc1)c1cn(CCc2ccc(O)c(Br)c2)nn1
